Test [1] deals with H4. Description: Tested for its reversal effect on growth of H4 cells at 133+5 ug/mL concentrations of L-aspargine and DL-threo-beta-fluoroaspartate. It is filed as functional. The method, boiled down:
(§1)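 Rat hepatoma H4 cells seeded at 1.4×10^4 per 35-mm dish in MEM+. On day 4, fresh MEM+ was added, with treatments including L-aspartate or L-asparagine. Exposure 66 h, then total cell protein per dish measured by Lowry. Results expressed as % of untreated control protein, mean of duplicate dishes.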

Test [2] relates to H4. Description: Tested for its reversal effect on growth of H4 cells at 330+5 ug/mL concentrations of L-aspargine and DL-threo-beta-fluoroaspartate. The class given is functional. In outline: (§2)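 H4 hepatoma cells seeded at 8×10^3 per 35-mm dish in F 10+ medium. On day 4, the medium was renewed and treatments started, including L-aspartate or L-asparagine. Incubation 72 h, then Lowry total cell protein per dish. Results reported as % of untreated control, mean of duplicate dishes.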

Test [3] concerns H4. Description: Tested for its reversal effect on growth of H4 cells at 133 + 50 ug/mL concentrations of L-aspargine and DL-threo-beta-fluoroaspartate. It is filed as functional. In outline: as §1
Test [4] deals with H4. Kind of test: Tested for its reversal effect on growth of H4 cells at 330 + 40 ug/mL concentrations of L-aspargine and DL-threo-beta-fluoroaspartate. The class given is functional. The method, boiled down:
as §2

Test [5] deals with H4. Description: Tested for its cytotoxic effect on the growth of the cell strain H4 (8 x 10e 3 (MEM)) at 50 ug/mL dose. It is filed as functional. The method, boiled down:
(§3)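 Cells plated in 35-mm dishes at the stated density and medium (F 10+: Ham's F10 + 15% horse serum + 2.5% fetal calf serum; MEM+: Eagle's MEM + 5% horse + 5% fetal calf serum), grown 3 days. All strains then switched to F 10+ before treatment and incubated 4 days. Growth read as total cell protein per dish (Lowry, bovine albumin standard). Single determinations; experiment repeated twice.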

Test [6] relates to GH3. Description: Tested for its cytotoxic effect on the growth of the cell strain GH3 (2 x 10e 4 (F 10+)) at 10 ug/mL dose. It is filed as functional, Rattus norvegicus. The method, boiled down: as §3
The subject of test [7] is GH3. Kind of test: Tested for its cytotoxic effect on the growth of the cell strain GH3 (2 x 10e 4 (F 10+)) at 50 ug/mL dose. It is filed as functional, Rattus norvegicus. The method, boiled down: as §3
For test [8], the system named is 7800C1 cell line. Kind of test: Tested for its cytotoxic effect on the growth of the cell strain 7800C1 (1 x 10e 4 (MEM)) at 10 ug/mL dose. It is filed as functional, Rattus norvegicus. In outline: as §3
The test system of test [9] is GH4-C1. Kind of test: Tested for its cytotoxic effect on the growth of the cell strain GH4C1 (8 x 10e 4 (F 10+)) at 50 ug/mL dose. The class given is functional, Rattus norvegicus. In outline: as §3
In test [10] the test system is 7800C1 cell line. Description: Tested for its cytotoxic effect on the growth of the cell strain 7800C1 (1 x 10e 4 (MEM)) at 50 ug/mL dose. It is filed as functional, Rattus norvegicus. The method, boiled down:
as §3

Test [11] has as its system MH1C1. Kind of test: Tested for its cytotoxic effect on the growth of the cell strain MH1C1 (1 x 10e 4 (F 10+)) at 50 ug/mL dose. The class given is functional. The method, boiled down: as §3
Test [12] relates to MH1C1. Description: Tested for its cytotoxic effect on the growth of the cell strain MH1C1 (1 x 10e 4 (F 10+)) at 10 ug/mL dose. The class given is functional. In outline:
as §3

The test system of test [13] is H4. Kind of test: Tested for its reversal effect on growth of H4 cells at 40 ug/mL concentrations of L-aspargine and DL-threo-beta-fluoroaspartate. The class given is functional. In outline: as §2
Test [14] relates to GH4-C1. Description: Tested for its cytotoxic effect on the growth of the cell strain GH4C1 (8 x 10e 4 (F 10+)) at 10 ug/mL dose. The class given is functional, Rattus norvegicus. In outline: as §3
Test [15] deals with R5. Description: Tested for its cytotoxic effect on the growth of the cell strain R5 (1 x 10e 3 (F 10+)) at 50 ug/mL dose. It is filed as functional. In outline:
as §3

The test system of test [16] is H4. Kind of test: Tested for its reversal effect on growth of H4 cells at 50 ug/mL concentrations of L-aspargine and DL-threo-beta-fluoroaspartate. The class given is functional. The method, boiled down: as §1
The subject of test [17] is H4. Kind of test: Tested for its cytotoxic effect on the growth of the cell strain H4 (8 x 10e 3 (MEM)) at 10 ug/mL dose. It is filed as functional. The method, boiled down: as §3
Test [18] has as its system R5. Description: Tested for its cytotoxic effect on the growth of the cell strain R5 (1 x 10e 3 (F 10+)) at 10 ug/mL dose. It is filed as functional. The method, boiled down:
as §3

Take `NC(C(=O)O)C(F)C(=O)O.N[C@@H](CC(=O)O)C(=O)O` (mixture of isomers): the entries for the “Cell protein in untreated control” value in test [1] and in test [2] were 79% and 78%, respectively.

Regarding `NC(=O)C(F)[C@H](N)C(=O)O.N[C@@H](CC(=O)O)C(=O)O` (mixture of isomers; form 1), the “Cell protein in untreated control” value in test [3] was 68%; in test [4] it was 93%.

With `NC(=O)C(F)[C@H](N)C(=O)O.NC(=O)C[C@H](N)C(=O)O` (mixture of isomers; form 2), the “Cell protein in untreated control” value in test [3] is 19%; in test [4], 80%.

As for `NC(=O)C(F)C(N)C(=O)O` (racemic), the Cell protein in test [5] is listed as 0 ug dish-1; in test [6] it was 36 ug dish-1; in test [7], 14 ug dish-1; in [8], 15 ug dish-1; in test [9], 16 ug dish-1; in test [10], 0 ug dish-1. Also, the Cell protein in test [11] stood at 31 ug dish-1; in test [12], 55 ug dish-1; in test [14], 35 ug dish-1; in test [15] it was 27 ug dish-1; in test [17] it was 0 ug dish-1; in test [18], 85 ug dish-1. Also, the results for the “Cell protein in untreated control” value in test [13] and in test [16] were 17% and 0%, respectively.

The values above are taken from ChEMBL document CHEMBL1122055, “DL-threo-beta-Fluoroaspartate and DL-threo-beta-fluoroasparagine: selective cytotoxic agents for mammalian cells in culture” (J Med Chem, 1982).
